The record followed here is ChEMBL document CHEMBL3758119, “Functionalized imidazolium and benzimidazolium salts as paraoxonase 1 inhibitors: Synthesis, characterization and molecular docking studies” (Bioorg Med Chem, 2016).

What is called IC50 is the concentration at which inhibition is half-maximal. In general, Ki refers to the dissociation constant of the complex between target and ligand, obtained from inhibition or displacement. Read a high Ki as lower affinity.

Experiment [1] addresses T1, Serum paraoxonase/arylesterase 1 (Homo sapiens, UniProt P27169). The experiment in a line: Inhibition of human serum PON1 using paraoxon as substrate by spectrophotometric analysis. A digest of the protocol: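 PON1 purified from human serum (ammonium sulphate precipitation, then hydrophobic interaction chromatography; stored with 2 mM CaCl2). Paraoxon 2 mM final; p-nitrophenol release followed at 412 nm for 2 min at 37 °C. Five inhibitor concentrations tested. Activity without compound taken as 100%. Measured in duplicate and corrected for non-enzymatic hydrolysis. IC50 read from activity-percentage graphs.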

Experiment [2] addresses T1, Serum paraoxonase/arylesterase 1. The experiment in a line: Competitive inhibition of human serum PON1 using paraoxon as substrate by Lineweaver-Burk plot analysis. A digest of the protocol:
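Human serum PON1 purified by ammonium sulphate precipitation (60–80%) and hydrophobic interaction chromatography, stored with 2 mM CaCl2. Paraoxon hydrolysis followed by p-nitrophenol appearance at 412 nm for 2 min at 37 °C, pH 8.00. Eight paraoxon concentrations (0.5–1.2 mM) run at two inhibitor concentrations (6.7 µM and 4.7 µM). Readings taken in duplicate and corrected for non-enzymatic hydrolysis. Ki and inhibition type taken from Lineweaver–Burk plots.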

T1 sequence (P27169 whole entry): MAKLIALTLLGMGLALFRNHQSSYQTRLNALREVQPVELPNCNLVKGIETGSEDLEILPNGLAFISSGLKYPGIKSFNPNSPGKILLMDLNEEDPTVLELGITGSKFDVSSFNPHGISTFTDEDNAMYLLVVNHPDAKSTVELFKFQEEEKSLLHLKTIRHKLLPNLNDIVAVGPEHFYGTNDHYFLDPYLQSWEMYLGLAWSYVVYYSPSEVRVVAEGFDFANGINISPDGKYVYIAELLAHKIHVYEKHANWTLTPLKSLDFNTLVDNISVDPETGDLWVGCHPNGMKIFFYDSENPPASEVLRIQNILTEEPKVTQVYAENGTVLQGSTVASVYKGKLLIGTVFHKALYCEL

With `COc1cc(C[n+]2cn(Cn3nnc4ccccc43)c3ccccc32)cc(OC)c1OC.[Cl-]`, in experiment [1], the IC50 entry is given as “Not Active”.

As for `Cc1ccc(-c2cc3cc(O)c(O)cc3oc2=O)cc1`, the IC50 in experiment [1] (read-out: IC50) came out at 3 µM.

With `Cc1cc(C)c2c(C[n+]3ccn(C)c3)cc(=O)oc2c1`, the IC50 in experiment [1] (read-out: IC50) was 23.7 µM.

As for `Cc1cc(C)c2c(C[n+]3ccn(C)c3C)cc(=O)oc2c1`, the half-maximal inhibitory concentration (IC50) in experiment [1] (read-out: IC50) stood at 317 µM.

`CCCCn1cc[n+](Cc2cc(=O)oc3cc(C)cc(C)c23)c1`: the IC50 in experiment [1] (read-out: IC50) was 6.37 µM. The compound further registered a Ki in experiment [2] of 2390 nM.

Regarding `Cc1n(C)cc[n+]1Cc1nc2ccccc2[nH]1`, in experiment [1] (read-out: IC50), the concentration for half-maximal inhibition (IC50) worked out at 626 µM.

On to `Cn1cc[n+](Cn2nnc3ccccc32)c1.[Cl-]`, for which the IC50 entry in experiment [1] was “Not Active”.

In the case of `Cc1ccc2c(CCl)cc(=O)oc2c1C`, in experiment [1] (read-out: IC50), the IC50 is 21.4 µM.

`CCCCn1cc[n+](Cc2nc3ccccc3[nH]2)c1`: the IC50 in experiment [1] (read-out: IC50) stood at 29 µM.

Consider `CC(C)(C)c1ccc2oc(=O)cc(C[n+]3cn(Cn4nnc5ccccc54)c4ccccc43)c2c1`, for which the IC50 in experiment [1] (read-out: IC50) amounted to 627 µM.

Regarding `CC(C)(C)c1ccc2oc(=O)cc(CCl)c2c1`, the IC50 in experiment [1] (read-out: IC50) was 40 µM.

As to `CCCC[n+]1cn(Cn2nnc3ccccc32)c2ccccc21`, the IC50 in experiment [1] (read-out: IC50) was 3330 µM.

On to `c1ccc(C[n+]2cn(Cn3nnc4ccccc43)c3ccccc32)cc1`, for which the IC50 in experiment [1] (read-out: IC50) was 2060 µM.

For `O=C1COc2ccc(C(=O)C[n+]3cn(Cn4nnc5ccccc54)c4ccccc43)cc2N1`, the IC50 in experiment [1] (read-out: IC50) was found to be 8.76 µM.

Regarding `Cc1n(C)cc[n+]1Cn1nnc2ccccc21.[Cl-]`, in experiment [1], the IC50 result is “Not Active”.

For the compound `Cc1ccc2c(C[n+]3cn(Cn4nnc5ccccc54)c4ccccc43)cc(=O)oc2c1C`, the IC50 in experiment [1] (read-out: IC50) worked out at 237 µM.

Take `CCCCn1cc[n+](Cn2nnc3ccccc32)c1.[Cl-]`: the IC50 result in experiment [1] is listed as “Not Active”.

With `c1ccc2c(c1)ncn2Cn1nnc2ccccc21`, the IC50 in experiment [1] (read-out: IC50) turned out to be 564 µM.

On to `Cn1cc[n+](Cc2nc3ccccc3[nH]2)c1`, for which the IC50 in experiment [1] (read-out: IC50) is 19 µM.

`Cc1cc(C)c2c(CCl)cc(=O)oc2c1`: the IC50 in experiment [1] (read-out: IC50) was determined as 31.4 µM.

`[Cl-].c1ccc2c(c1)nnn2Cn1c[n+](Cn2nnc3ccccc32)c2ccccc21`: in experiment [1], the 50% inhibitory concentration (IC50) entry is recorded as “Not Active”.
